Measured values from PMC4339263 (Health physics, 2015).
Values joined by “and” are separate entries in the source; they are usually repeats but may differ in a detail not shown here. Equal values may be shown once. Read-outs that look alike come from different tables or passages of the source.

What was measured:
Ionization = assay type: physicochemical; conditions: 5 mM ligand in 0.15 M KCl
Method in brief: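 The free ligand was titrated with acid and then with base. After each addition it was equilibrated for 30 s, and pH was then read on a glass electrode with an Ag/AgCl reference. Ligand integrity was checked afterwards by HPLC with charged aerosol detection. Constants were calculated from three replicates.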

[1] = Competitive binding of ^241Am in human plasma; conditions: for EC50 / EC90 / logistic equation parameter a (slope) / logistic equation parameter b (inflection point) / logistic equation parameter c (asymptote, fraction of bound ^241Am): human plasma, 3 nM ^241Am nitrate, 37°C; for logistic equation parameter a (slope) / logistic equation parameter b (inflection point) / logistic equation parameter c (asymptote, fraction of bound ^241Am): estimate ± 95% conf. interval
Method in brief: (§1)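 Ligand stocks were in 10 mM sodium phosphate, pH 7.4, and added to plasma at 0.5–750 µM final, with ^241Am nitrate (stock in 1 M HCl). Samples were incubated at 37°C with mild agitation, then protein-bound Am was removed on a 3K ultrafilter (14,000×g, 30 min). Ligand-bound and cationic Am in the filtrate were separated on strong cation-exchange spin columns, and each fraction was gamma-counted (40–80 keV). Bound fraction was fitted against log concentration by logistic Gauss-Newton regression, and EC50 was taken at half of the asymptote.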

[2] = Competitive binding of ^241Am in beagle plasma; conditions: 3 nM ^241Am nitrate, 37°C; for logistic equation parameter a (slope) / logistic equation parameter b (inflection point) / logistic equation parameter c (asymptote, fraction of bound ^241Am): estimate ± 95% conf. interval
Method in brief: as §1

[3] = Solvent extraction study of the Am; assay type: binding; conditions: for calculated formation constant (log K) of the ^241Am-ligand complex: calculated from lg β^cond and pKa values; for conditional stability constant (lg β^cond) of the ^241Am complex: pH 1.3, I = 0.1 M NaCl, 25°C, 0.1 M HDEHP in dodecane
Method in brief: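 Tracer ^241Am (16.7 MBq L-1) was partitioned between the organic and aqueous phases, with ligand at 0.05–100 µM in the aqueous phase. Samples were vortexed, shaken for 60 min, and centrifuged (10,000×g, 10 min). Both phases were gamma-counted (40–80 keV window), in triplicate. D0 came from a ligand-free aqueous phase. lg β^cond was obtained from a linear fit of […] against ligand concentration, and formation constants were then derived using the pKa values.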

[4] = Competitive binding of ^241Am in rat plasma; conditions: 3 nM ^241Am nitrate, 37°C; for logistic equation parameter a (slope) / logistic equation parameter b (inflection point) / logistic equation parameter c (asymptote, fraction of bound ^241Am): estimate ± 95% conf. interval
Method in brief: as §1

[5] = Pharmacokinetics of C2E2 in beagle dogs; assay type: in vivo
Method in brief: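 Dogs were 8–10 months old and weighed 10.1–12.0 kg. They were fasted overnight and dosed by gavage (12.05 mg mL-1 solution), with food returned about 2 h later. Jugular blood was drawn pre-dose and at 0.5–24 h into fluoride/oxalate tubes. Plasma was acidified with 20% formic acid and stored at –80 °C. Analysis was by LC/MS/MS with ^13C internal standards; the acid metabolite was measured as its Fe(III) complex in negative-ion mode. Data were fitted to a two-compartment model.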

[6] = assay type: in vivo, beagle; conditions: beagles, 100 mg kg^−1 oral C2E2
[7] = reported for DTPA; cited from earlier work
[8] = oral; ref Volf, 1984; cited from earlier work
[9] = ref Martell, 1982; cited from earlier work
[10] = cited from earlier work; for stability constant (log K) of the americium complex: ref Ansoborlo et al., 2007
[11] = 100 mg kg^−1 oral, two-compartment model

Molecule | pKa1 (Ionization) | pKa2 (Ionization) | pKa3 (Ionization) | EC50 [1] [µM] | EC90 [1] [µM] | logistic equation parameter a (slope) [1] | logistic equation parameter b (inflection point) [1] | logistic equation parameter c (asymptote, fraction of bound ^241Am) [1] | EC50 [2] [µM] | EC90 [2] [µM] | logistic equation parameter a (slope) [2] | logistic equation parameter b (inflection point) [2] | logistic equation parameter c (asymptote, fraction of bound ^241Am) [2] | calculated formation constant (log K) of the ^241Am-ligand complex [3] | conditional stability constant (lg β^cond) of the ^241Am complex [3] | EC50 [4] [µM] | EC90 [4] [µM] | logistic equation parameter a (slope) [4] | logistic equation parameter b (inflection point) [4] | logistic equation parameter c (asymptote, fraction of bound ^241Am) [4] | further results
CCOC(=O)CN(CCN(CCN(CC(=O)O)CC(=O)O)CC(=O)O)CC(=O)O [C2E1, monoethyl ester of DTPA] | 9.63 ± 0.03 | 6.35 ± 0.38 | 2.99 ± 0.05 | 5.26 | 19 | 0.16 ± 0.03 | 5.26 ± 0.74 | 55.22 ± 1.06 | 2.02 | 5.87 | 0.57 ± 0.13 | 2.02 ± 0.38 | 61.69 ± 1.4 | 21.7 ± 0.5 | 2.46 | 25.5 | 60.1 | 0.06 ± 0.01 | 25.50 ± 3.36 | 45.74 ± 1.51 | pKa4 (Ionization): 1.72 ± 1.5; pKa5 (Ionization): 1.18 ± 0.45; pKa6 (Ionization): < 1.5; pKa7 (Ionization): < 1.5
CCOC(=O)CN(CCN(CCN(CC(=O)O)CC(=O)OCC)CC(=O)O)CC(=O)O [C2E2, DTPA diethyl ester] | 9.40 ± 0.02 | 4.68 ± 0.02 | 3.52 ± 0.03 | 8.87 | 18.4 | 0.23 ± 0.04 | 8.87 ± 0.80 | 60.29 ± 1.25 | 4.91 | 10.8 | 0.37 ± 0.02 | 4.91 ± 0.18 | 64.79 ± 0.50 | 19.6 and 19.6 ± 0.2 | 1.36 | 46.2 | 101 | 0.04 ± 0.00 | 46.17 ± 3.43 | 54.62 ± 1.58 | fraction of the absorbed dose metabolized to C2E1 or DTPA ([5]; 100 mg kg^−1 oral): ~ 2%; difference between AUC0–24 of males and females ([5]; 100 mg kg^−1 oral, two males and two females): no significant difference; elimination half-life from the first compartment [5, 11]: 0.69 h; elimination half-life from the second compartment [5, 11]: 6.66 h; time to peak plasma concentration after administration ([5]; single 100 mg kg^−1 oral gavage): 1 h; pKa4 (Ionization): 1.87 ± 0.05; pKa5 (Ionization): 1.76 ± 0.05; pKa6 (Ionization): 1.45 ± 0.09; time plasma concentration is above the 50% maximal binding threshold [6]: 4.7 h; difference between concentration required for chelation in humans and dogs ([1]; human vs dog plasma): less than 2 fold; difference between concentration required for chelation in humans and rats ([1]; human vs rat plasma): greater than 5 fold; stability of the ^241Am complex lower than that of the DTPA-^241Am complex [3]: 6 log units; strength of americium binding relative to the strongest ligand in the plasma ([3]; compared with the americium-transferrin complex): nine orders of magnitude higher
O=C(O)CN(CCN(CC(=O)O)CC(=O)O)CCN(CC(=O)O)CC(=O)O [DTPA, Diethylenetriaminepentaacetic acid, reference compound] |  |  |  | 2.82 | 5.05 | 0.98 ± 0.13 | 2.82 ± 0.30 | 55.88 ± 1.40 | 1.08 | 2.25 | 1.87 ± 0.69 | 1.08 ± 0.18 | 54.75 ± 2.16 | 25.4 ± 0.3 | 2.70 | 5.36 | 12.4 | 0.31 ± 0.03 | 5.36 ± 0.43 | 35.69 ± 0.85 | pKa1 [7]: 10.51 ± 0.01; pKa2 [7]: 8.54 ± 0.02; pKa3 [7]: 4.31 ± 0.02; pKa4 [7]: 2.55 ± 0.05; pKa5 [7]: 1.80 ± 0.05; pKa6 [7]: 1.60 ± 0.15; pKa7 [7]: 1.45 ± 0.15; bioavailability [8]: ~ 3%; stability constant (log K) with iron [9]: 28.0
O=C(O)CC(O)(CC(=O)O)C(=O)O [citrate] |  |  |  |  |  |  |  |  |  |  |  |  |  |  |  |  |  |  |  |  | stability constant (log K) of the americium complex [10]: 8.6
O=[N+]([O-])O [nitrate] |  |  |  |  |  |  |  |  |  |  |  |  |  |  |  |  |  |  |  |  | affinity for americium (log K) ([10]; ref Silva and OECD Nuclear Energy Agency., 1995): 1.3
transferrin: plasma protein that binds about 30% of the total ^241Am |  |  |  |  |  |  |  |  |  |  |  |  |  |  |  |  |  |  |  |  | stability constant (log K) of the americium complex [10]: 10.4
